Calls of active or inactive are those of the source. The calls are words filed in the database; no cut-off is given here.
What was measured:
[1] = Induction of BMP2 expression in mouse calcarial MC3T3-E1 cells stably transfected with mouse BMP2 promotor-luciferase assessed as upregulation rate at 4 uM; assay type: functional, cell-based
Method in brief: (§1)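 Reporter assay in murine calvarial MC3T3-E1 cells stably carrying the mouse BMP-2 promoter fused to firefly luciferase (pGL4BMP-2). Cells grown in DMEM with 10% heat-inactivated FBS at 37 °C and 5% CO2. Test compounds at 4.0 μM; lovastatin at 0.4 μM as positive control; 0.1% DMSO as negative control. Up-regulation rate = (RLU of test − RLU of negative control)/RLU of negative control × 100.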

Mus musculus [2] = assay: Induction of bone formation in SAMP6 mouse right femora assessed as average osteoid width at 30 mg/kg/day, po measured after 3 months by bone histomorphometry; assay type: functional
Method in brief: (§2)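 SAMP6 mice, 5 months old, n = 5 per group (3 male, 2 female), randomized by initial BMD. Given compound in 0.5% methylcellulose by gavage daily for 3 months. Proximal third of the right femur fixed in 4% paraformaldehyde, cut as undecalcified sections, and scored by image analysis for histomorphometry.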

Mus musculus [3] = assay: Induction of bone mineral density in SAMP6 mouse assessed as whole body BMD at 10 mg/kg/day, po measured after 2 months; assay type: functional, organism-based; settings: 30 mg/kg, in the assay text read “30 mg/kg/day” for “10 mg/kg/day”
Method in brief: (§3)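 SAMP6 mice, 5 months old, n = 5 per group, given compound in 0.5% methylcellulose by gavage daily. Dual-energy X-ray absorptiometry under pentobarbital anaesthesia (50 mg/kg ip), animals prone, at 0, 4, 8 and 12 weeks of treatment. Regions of interest were whole body, spine and left hind leg.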

Mus musculus [4] = assay: Induction of bone mineral density in SAMP6 mouse assessed as whole body BMD at 30 mg/kg/day, po measured after 2 months; assay type: functional, organism-based; method in brief: as §3
Mus musculus [5] = assay: Toxicity in SAMP6 mouse assessed as pathological changes in kidney at 30 mg/kg/day, po after 3 months by histomorphology; assay type: organism-based; design: route oral; settings: in vivo
Method in brief: (§4)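 SAMP6 mice, n = 5 per group, dosed orally at 30 mg/kg/day in 0.5% methylcellulose for 3 months. Heart, liver, spleen, lung and kidney harvested, weighed and examined histologically. Organ/body weight indexes, body weight, and 24 h water and food intake (g/g body weight) compared with vehicle controls.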

Mus musculus [6] = assay: Induction of bone formation in SAMP6 mouse right femora assessed as trabecular bone volume percentage at 30 mg/kg/day, po measured after 3 months by bone histomorphometry; assay type: functional, Trabecula; method in brief: as §2
Mus musculus [7] = assay: Toxicity in SAMP6 mouse assessed as pathological changes in liver at 30 mg/kg/day, po after 3 months by histomorphology; assay type: organism-based; design: route oral; settings: in vivo; method in brief: as §4
Mus musculus [8] = assay: Induction of BMP2 expression in SAMP6 mouse osteoblast at 30 mg/kg/day, po after 3 months by immunohistochemical analysis; assay type: functional, organism-based
Method in brief: (§5)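 SAMP6 mice, 5 months old, male and female, n = 5 per group (3 male, 2 female). Dosed by gavage with compound suspended in 0.5% methylcellulose daily for 3 months; the vehicle group received methylcellulose only. Proximal third of the left femur fixed in 4% neutral paraformaldehyde for 24 h, decalcified in 10% EDTA at 4 °C for 4 weeks, then frozen-sectioned at 5 μm. Stained with rabbit polyclonal anti-BMP-2 and an alkaline phosphatase secondary. BMP-2-positive area was taken as a percentage of bone tissue area, averaged over five fields below the epiphyseal plate.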

Mus musculus [9] = assay: Induction of bone mineral density in SAMP6 mouse assessed as left hind leg BMD at 30 mg/kg/day, po measured after 3 months; assay type: functional; method in brief: as §3
Mus musculus [10] = assay: Toxicity in SAMP6 mouse assessed as change in 24 hrs food consumption at 30 mg/kg/day, po after 3 months; assay type: organism-based; design: route oral; settings: in vivo; method in brief: as §4
Mus musculus [11] = assay: Toxicity in SAMP6 mouse assessed as pathological changes in lung at 30 mg/kg/day, po after 3 months by histomorphology; assay type: organism-based; design: route oral; settings: in vivo; method in brief: as §4
Mus musculus [12] = assay: Induction of bone mineral density in SAMP6 mouse assessed as spine BMD at 30 mg/kg/day, po measured after 3 months; assay type: functional; method in brief: as §3
Mus musculus [13] = assay: Toxicity in SAMP6 mouse assessed as pathological changes in spleen at 30 mg/kg/day, po after 3 months by histomorphology; assay type: organism-based; design: route oral; settings: in vivo; method in brief: as §4
Mus musculus [14] = assay: Induction of BMP2 expression in SAMP6 mouse osteoblast at 10 mg/kg/day, po after 3 months by immunohistochemical analysis; assay type: functional, organism-based; method in brief: as §5
Mus musculus [15] = assay: Induction of bone formation in SAMP6 mouse right femora assessed as trabecular formation surface percentage at 30 mg/kg/day, po measured after 3 months by bone histomorphometry; assay type: functional, Trabecula; method in brief: as §2
Mus musculus [16] = assay: Induction of bone mineral density in SAMP6 mouse assessed as whole body BMD at 10 mg/kg/day, po measured after 1 month; assay type: functional, organism-based; settings: 30 mg/kg, in the assay text read “30 mg/kg/day” for “10 mg/kg/day”; method in brief: as §3
Mus musculus [17] = assay: Induction of BMP2 expression in SAMP6 mouse cartilage cells at 30 mg/kg/day, po after 3 months by immunohistochemical analysis; assay type: functional, organism-based; method in brief: as §5
Mus musculus [18] = assay: Toxicity in SAMP6 mouse assessed as change in 24 hrs water consumption at 30 mg/kg/day, po after 3 months; assay type: organism-based; design: route oral; settings: in vivo; method in brief: as §4
Mus musculus [19] = assay: Induction of BMP2 expression in SAMP6 mouse bone marrow stroma at 30 mg/kg/day, po after 3 months by immunohistochemical analysis; assay type: functional, organism-based; method in brief: as §5
Mus musculus [20] = assay: Induction of bone mineral density in SAMP6 mouse assessed as whole body BMD at 30 mg/kg/day, po measured after 3 months; assay type: functional; method in brief: as §3
Mus musculus [21] = assay: Induction of bone formation in SAMP6 mouse right femora assessed as trabecular resorption surface percentage at 30 mg/kg/day, po measured after 3 months by bone histomorphometry; assay type: functional, Trabecula; method in brief: as §2
[22] = Toxicity in po dosed Kunming mouse assessed as mortality treated for 3 days measured after 17 days; assay type: organism-based; settings: in vivo
Method in brief: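 Male and female Kunming mice (18-21 g), six per group (three males, three females), were dosed orally at 500 or 700 (mg/kg)/day for 3 days. They were closely watched for deaths over the 3 dosing days and the following 14 days (17 days in total).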

Mus musculus [23] = assay: Induction of bone mineral density in SAMP6 mouse assessed as spine BMD at 30 mg/kg/day, po measured last 2 months; assay type: functional, organism-based; method in brief: as §3
Mus musculus [24] = assay: Toxicity in SAMP6 mouse assessed as increase in body weight at 30 mg/kg/day, po after 3 months; assay type: organism-based; design: route oral; settings: in vivo; method in brief: as §4
Mus musculus [25] = assay: Toxicity in SAMP6 mouse assessed as pathological changes in heart at 30 mg/kg/day, po after 3 months by histomorphology; assay type: organism-based; design: route oral; settings: in vivo; method in brief: as §4
Mus musculus [26] = assay: Induction of bone mineral density in SAMP6 mouse assessed as spine BMD at 10 mg/kg/day, po measured after 3 months; assay type: functional; method in brief: as §3
Mus musculus [27] = assay: Induction of bone formation in SAMP6 mouse right femora assessed as average osteoid width at 10 mg/kg/day, po measured after 3 months by bone histomorphometry; assay type: functional; method in brief: as §2
Mus musculus [28] = assay: Induction of bone formation in SAMP6 mouse right femora assessed as trabecular resorption surface percentage at 10 mg/kg/day, po measured after 3 months by bone histomorphometry; assay type: functional, Trabecula; method in brief: as §2
[29] = Induction of BMP2 expression in mouse […] MC3T3-E1 cells stably transfected with mouse BMP2 promotor-luciferase assessed as upregulation rate at 0.4 uM; assay type: functional, cell-based; method in brief: as §1
Mus musculus [30] = assay: Induction of bone mineral density in SAMP6 mouse assessed as whole body BMD at 10 mg/kg/day, po measured after 3 months; assay type: functional; method in brief: as §3
Mus musculus [31] = assay: Induction of bone mineral density in SAMP6 mouse assessed as spine BMD at 10 mg/kg/day, po measured last 2 months; assay type: functional, organism-based; method in brief: as §3
Mus musculus [32] = assay: Induction of bone formation in SAMP6 mouse right femora assessed as trabecular bone volume percentage at 10 mg/kg/day, po measured after 3 months by bone histomorphometry; assay type: functional, Trabecula; method in brief: as §2
Mus musculus [33] = assay: Induction of bone mineral density in SAMP6 mouse assessed as left hind leg BMD at 10 mg/kg/day, po measured after 3 months; assay type: functional; method in brief: as §3
Mus musculus [34] = assay: Induction of bone formation in SAMP6 mouse right femora assessed as trabecular formation surface percentage at 10 mg/kg/day, po measured after 3 months by bone histomorphometry; assay type: functional, Trabecula; method in brief: as §2

Question: For `CS(=O)(=O)CC(=O)c1cc2cc3c(cc2s1)OCO3`, which Activity [1] is on record?
Answer: -9.3%

Question: With `CCOC(=O)c1ccc2sc(C(=O)/C=C/c3ccccc3)cc2c1` as the molecule, how does the Activity [1] read?
Answer: 12.6%

Question: For `CCOC(=O)c1cc2cc(C(=O)OC)ccc2s1`, which Activity [1] is on record?
Answer: 49.8%

Question: For `CCOC(=O)c1cc2cc3c(cc2s1)OCO3`, which Activity (Mus musculus [2]) is on record?
Answer: 5.76 µm

Question: What about the Activity (Mus musculus [3]) of the same molecule?
Answer: Active

Question: What about the Activity (Mus musculus [4]) of the same molecule?
Answer: Active

Question: What about the Activity (Mus musculus [5]) of the same molecule?
Answer: Non-toxic

Question: What about the Activity (Mus musculus [6]) of the same molecule?
Answer: 7.1%

Question: What about the Activity (Mus musculus [7]) of the same molecule?
Answer: Non-toxic

Question: And the Activity (Mus musculus [8])?
Answer: Active

Question: And the Activity (Mus musculus [9])?
Answer: 0.053 g/cm2

Question: What about the Activity (Mus musculus [10]) of the same molecule?
Answer: Non-toxic

Question: And the Activity (Mus musculus [11])?
Answer: Non-toxic

Question: What about the Activity (Mus musculus [12]) of the same molecule?
Answer: 0.091 g/cm2

Question: What about the Activity (Mus musculus [13]) of the same molecule?
Answer: Non-toxic

Question: And the Activity (Mus musculus [14])?
Answer: Active

Question: What about the Activity (Mus musculus [15]) of the same molecule?
Answer: 5.55%

Question: And the Activity (Mus musculus [16])?
Answer: Active

Question: What about the Activity (Mus musculus [17]) of the same molecule?
Answer: inactive

Question: And the Activity (Mus musculus [18])?
Answer: Non-toxic

Question: What about the Activity (Mus musculus [19]) of the same molecule?
Answer: Active

Question: What about the Activity (Mus musculus [20]) of the same molecule?
Answer: 0.072 g/cm2

Question: What about the Activity (Mus musculus [21]) of the same molecule?
Answer: 6.45%

Question: What about the LD50 at 408 h [22] of the same molecule?
Answer: > 500 mg/kg

Question: And the Activity (Mus musculus [23])?
Answer: Active

Question: And the Activity (Mus musculus [24])?
Answer: Non-toxic

Question: And the Activity [1]?
Answer: 64.2%

Question: What about the Activity (Mus musculus [25]) of the same molecule?
Answer: Non-toxic

Question: With `CC(=O)c1cc2ccccc2o1` as the molecule, how does the Activity [1] read?
Answer: 33.5%

Question: Which Activity [1] does the source give for `CS(=O)(=O)CC(=O)c1cc2ccccc2s1` here?
Answer: 5.1%

Question: Which Activity [1] does the source give for `CCOC(=O)c1cc2cc(OC)c(OC)cc2s1` here?
Answer: 49.9%

Question: For `CCOC(=O)c1cc2ccccc2s1`, which Activity [1] is on record?
Answer: 8.2%

Question: Which Activity (Mus musculus [26]) does the source give for `CC[C@H](C)C(=O)O[C@H]1C[C@@H](C)C=C2C=C[C@H](C)[C@H](CC[C@@H]3C[C@@H](O)CC(=O)O3)[C@H]21` [LOVASTATIN] here?
Answer: 0.095 g/cm2

Question: And the Activity (Mus musculus [27])?
Answer: 6.59 µm

Question: And the Activity (Mus musculus [28])?
Answer: 6.64%

Question: And the Activity (Mus musculus [4])?
Answer: Active

Question: And the Activity [29]?
Answer: 20.9%

Question: And the Activity (Mus musculus [30])?
Answer: 0.07 g/cm2

Question: What about the Activity (Mus musculus [31]) of the same molecule?
Answer: Active

Question: What about the Activity (Mus musculus [32]) of the same molecule?
Answer: 7.44%

Question: And the Activity (Mus musculus [33])?
Answer: 0.046 g/cm2

Question: What about the Activity (Mus musculus [34]) of the same molecule?
Answer: 6.22%

Question: With `CCOC(=O)c1cc2cc(Cl)cc(Cl)c2o1` as the molecule, how does the Activity [1] read?
Answer: -1.6%

Question: With `C[S+]([O-])CC(=O)c1cc2cc3c(cc2s1)OCO3` (stereo not drawn) as the molecule, how does the Activity [1] read?
Answer: 0.6%

Question: For `CCOC(=O)c1ccc2sc(C(=O)/C=C/c3ccccc3Cl)cc2c1`, which Activity [1] is on record?
Answer: 24%

Question: Which Activity [1] does the source give for `O=C(/C=C/c1ccccc1)c1cc2ccccc2o1` here?
Answer: 24.4%

Question: Which Activity [1] does the source give for `CCOC(=O)c1cc2cccc(F)c2o1` here?
Answer: -18.1%

Question: For `C[S+]([O-])CC(=O)c1cc2c(Cl)cccc2s1` (stereo not drawn), which Activity [1] is on record?
Answer: 18.5%
